# Legend:
# [1] = system: A. baumannii; experiment: Membrane permeability, PI uptake; assay type: cell-based, Acinetobacter baumannii; conditions: 1 and 2X MIC, 2 hours
# Outline: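 Bacteria washed and resuspended at 0.3 McFarland in 5 mM HEPES/20 mM glucose, pH 7.4, with propidium iodide at 7.5 μg/mL final. Test compound was given to MRSA JE2 at 0.5, 1 and 2X MIC and to A. baumannii at 1 and 2X MIC. Controls were untreated cells, polymyxin B and daptomycin. Incubated 2 h at 37°C; fluorescence read at ex 535 nm/em 615 nm.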
# [2] = system: E. coli K12; experiment: Zeta potential of treated bacteria by DLS; assay type: cell-based, Escherichia coli; conditions: E. coli K12, PAs at 10X MIC
# [3] = system: E. coli K12; experiment: Inner membrane permeabilization assay; assay type: cell-based, Escherichia coli; conditions: E. coli K12, 0.5, 1 and 2X MIC, monitored for 180 mins, absorbance 415 nm, 37 °C, triplicate
# Outline: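 Assay for β-galactosidase release into the medium using ONPG as substrate, adapted from a published method. Test compound was dissolved in PBS at 1 mg/mL, annealed at 80 °C for 30 min, aged overnight, then diluted in PBS or media. Controls were polymyxin B (positive) and bacteria with ONPG and PBS (negative). o-Nitrophenol absorbance at 415 nm was read at intervals at 37 °C.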
# [4] = system: A. baumannii; experiment: Membrane depolarization, DiSC 3; assay type: cell-based, Acinetobacter baumannii; conditions: 1 and 2X MIC, 2 hours
# Outline: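 Cells suspended at 0.5 McFarland in 5 mM HEPES/20 mM glucose, pH 7.4, with DiSC3(5) at 1 μM final. Test compound at 1 and 2X MIC; controls were untreated cells, polymyxin B and daptomycin. Incubated 2 h at 37°C. Fluorescence read at ex 622 nm/em 670 nm; dye release into medium raises signal.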
# [5] = system: MRSA JE2; experiment: Zeta potential of treated bacteria by DLS; assay type: cell-based, Staphylococcus aureus; conditions: 1 hour treatment
# Outline: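 Bacteria were cultured 18–20 h, resuspended in PBS and adjusted to 5 X 10^7 CFU/mL. They were treated 1 h with test compound at 10X MIC; test compound was pre-annealed in PBS and aged overnight. Controls were untreated cells, polymyxin B and daptomycin. Zeta potential was then measured by DLS at 25 °C.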
Substance,PI intensity (membrane permeability) [1],change of bacterial zeta potential [2],order of membrane permeability (ONPG) [3],"order of activity, DiSC 3(5) [4]",change of bacterial zeta potential [5]
Polymyxin B [PMB],significant increase in PI intensity,does not show a notable change,PMB > PA 26 > PA 3 > PA 9,PA 26 > PMB > PA 9,
daptomycin,,,,,induces (slightly) the zeta potential to be more negative

# Source: article PMC10939825 (Chemistry (Weinheim an der Bergstrasse, Germany), 2024)
